Calls of active or inactive are those of the source. The rule behind the calls is not given here.
Legend:
[1] = Cytotoxicity against human Tet21N cells assessed as decrease in cell viability by trypan blue test; assay type: functional, cell-based
MCF7 = assay: Cytotoxicity against human MCF7 cells assessed as decrease in cell viability by trypan blue test; assay type: functional, cell-based
Splenocyte = assay: Cytotoxicity against BALB/c mouse splenocytes assessed as decrease in cell viability by trypan blue test; assay type: cell-based
HCT-116 [2] = assay: Induction of apoptosis in human HCT116 cells assessed as release of cytochrome C from mitochondria at 3.5 uM by SDS/PAGE analysis; assay type: functional, cell-based
Summary of the method: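 HCT116 cells at about 1 × 10^6 per 100 μl were permeabilized with 0.01% digitonin in 150 mM KCl, 1 mM MgCl2, 0.2 mM EGTA and 5 mM Tris for 10 min at room temperature. Supernatant (cytosol) and pellet (mitochondria) were separated by centrifugation. Cytochrome c in each fraction was detected by 15% SDS-PAGE and western blot.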

HCT-116 [3] = assay: Cell cycle arrest in human HCT116 cells assessed as accumulation at sub-G1 phase by propidium iodide staining-based flow cytometric method (reference value: 0.8%); assay type: functional
HCT-116 [4] = assay: Inhibition of mitochondrial respiration in human HCT116 cells after 24 hrs in presence of oligomycin/CCCP/rotenone/antimycin; assay type: functional, cell-based
Summary of the method: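 About 15 000 HCT116 cells per well adhered overnight and were treated for 24 h. They were then held 1 h at 37 °C without CO2 in unbuffered DMEM (5 mM glucose, 2 mM glutamine, pH 7.4). Oxygen consumption was measured by Seahorse XF-96: basal, then sequential oligomycin, CCCP, and rotenone plus antimycin A. Data were normalized to total protein per well.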

HCT-116 [5] = assay: Induction of apoptosis in human HCT116 cells assessed as caspase-3 cleavage using DEVD-AMC as substrate by fluorescence assay; assay type: functional, cell-based
Homo sapiens [6] = species: Homo sapiens; assay: Induction of apoptosis in human Tet21N cells assessed as caspase-3 cleavage using DEVD-AMC as substrate by fluorescence assay; assay type: functional, cell-based
HCT-116 [7] = assay: Inhibition of mitochondrial respiration in human HCT116 cells at 1 to 2 uM after 24 hrs in presence of oligomycin/CCCP/rotenone/antimycin; assay type: functional, cell-based
Summary of the method: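 About 15 000 cells per well adhered overnight, then treated 24 h. Washed and held 1 h at 37 °C without CO2 in unbuffered DMEM (5 mM glucose, 2 mM glutamine, pH 7.4). Seahorse XF-96 oxygen consumption read: basal, then oligomycin (proton leak), CCCP (spare capacity), rotenone plus antimycin A (non-mitochondrial). Normalized to total protein per well.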

Homo sapiens [8] = species: Homo sapiens; assay: Induction of apoptosis in human Tet21N cells assessed as PARP cleavage at 5 to 15 uM by Western blot analysis; assay type: functional, cell-based
Summary of the method: (§1)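 Whole-cell lysates in lysis buffer with protease inhibitors, 10 min room temperature; insoluble material cleared at 13 000 rpm, 20 min, 4 °C; equal protein loaded for SDS-PAGE and blotted; membranes blocked 1 h in 5% non-fat milk; PARP cleavage detected by ECL. HCT116 and RKO in DMEM, SK-N-BE(2) and Tet21N in RPMI 1640 with 10% FCS; Tet21N medium also hygromycin 100 μg ml–1 and geneticin 200 μg ml–1.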

HCT-116 [9] = assay: Induction of apoptosis in human HCT116 cells assessed as PARP cleavage at 20 uM by Western blot analysis; assay type: functional, cell-based; summary of the method: as §1
RKO = assay: Induction of apoptosis in human RKO cells assessed as PARP cleavage at 50 uM by Western blot analysis; assay type: functional, cell-based; summary of the method: as §1
Homo sapiens [10] = species: Homo sapiens; assay: Induction of apoptosis in human SK-N-BE(2) cells assessed as PARP cleavage at 50 uM by Western blot analysis; assay type: functional, cell-based; summary of the method: as §1

| Compound | IC50 ([1]; Homo sapiens) [nM] | IC50 (MCF7; Homo sapiens, MCF7) [nM] | IC50 (Splenocyte) [nM] | Activity (HCT-116 [2]) | also measured |
| --- | --- | --- | --- | --- | --- |
| C=C(C)[C@@H]1CC[C@]2(C(=O)O)CC[C@]3(C)[C@H](CC[C@@H]4[C@@]5(C)CC[C@H](OC(=O)C(Cl)Cl)C(C)(C)[C@@H]5CC[C@]43C)[C@@H]12 | 4900 | 15900 |  |  |  |
| C=C(C)[C@@H]1CC[C@]2(C(=O)OCCCC[P+](c3ccccc3)(c3ccccc3)c3ccccc3)CC[C@]3(C)[C@H](CC[C@@H]4[C@@]5(C)CC[C@H](OC(=O)C(Cl)Cl)C(C)(C)[C@@H]5CC[C@]43C)[C@@H]12 | 1260 | 800 | 1950 | Active |  |
| C[C@H]1[C@H](C)CC[C@]2(C(=O)OCCOCCOCC[P+](c3ccccc3)(c3ccccc3)c3ccccc3)CC[C@]3(C)C(=CC[C@@H]4[C@@]5(C)CC[C@H](OC(=O)C(Cl)Cl)C(C)(C)[C@@H]5CC[C@]43C)[C@H]12 | 1180 | 3900 | 1130 | Active |  |
| C=C(C)[C@@H]1CC[C@]2(C(=O)OCCOCCOCC[P+](c3ccccc3)(c3ccccc3)c3ccccc3)CC[C@]3(C)[C@H](CC[C@@H]4[C@@]5(C)CC[C@H](OC(C)=O)C(C)(C)[C@@H]5CC[C@]43C)[C@@H]12.[Br-] | 980 | 850 |  |  | Activity (HCT-116 [3]): 29.9% |
| C=C(C)[C@@H]1CC[C@]2(C(=O)OCCOCCOCC[P+](c3ccccc3)(c3ccccc3)c3ccccc3)CC[C@]3(C)[C@H](CC[C@@H]4[C@@]5(C)CC[C@H](OC(=O)C(Cl)Cl)C(C)(C)[C@@H]5CC[C@]43C)[C@@H]12 | 950 | 2310 | 660 | Active |  |
| C=C(C)[C@@H]1CC[C@]2(C(=O)OCCOCCOCC[P+](c3ccccc3)(c3ccccc3)c3ccccc3)CC[C@]3(C)[C@H](CC[C@@H]4[C@@]5(C)CC[C@H](O)C(C)(C)[C@@H]5CC[C@]43C)[C@@H]12 | 740 | 700 |  | Active | inhibition (HCT-116 [4]): Dose-dependent effect; Activity (HCT-116 [5]): Active; Activity (Homo sapiens [6]): Active |
| C=C(C)[C@@H]1CC[C@]2(C(=O)OCCOCCOCC[P+](c3ccccc3)(c3ccccc3)c3ccccc3)CC[C@]3(C)[C@H](CC[C@@H]4[C@@]5(C)CC[C@H](OC(C)=O)C(C)(C)[C@@H]5CC[C@]43C)[C@@H]12 [listing 1 of 2 here] |  |  |  | Active | inhibition (HCT-116 [4]): Dose-dependent effect |
| C=C(C)[C@@H]1CC[C@]2(C(=O)O)CC[C@]3(C)[C@H](CC[C@@H]4[C@@]5(C)CC[C@H](O)C(C)(C)[C@@H]5CC[C@]43C)[C@@H]12 [BETULINIC ACID] |  | > 25000 |  | inactive | inhibition (HCT-116 [7]): inactive; Activity (Homo sapiens [8]): Active; Activity (HCT-116 [9]): Active; Activity (RKO): Active; Activity (Homo sapiens [10]): Active; Activity (HCT-116 [5]): inactive; Activity (Homo sapiens [6]): inactive; Activity (HCT-116 [3]): 2.2% |
| C[C@H]1[C@H](C)CC[C@]2(C(=O)OCCOCCOCC[P+](c3ccccc3)(c3ccccc3)c3ccccc3)CC[C@]3(C)C(=CC[C@@H]4[C@@]5(C)CC[C@H](O)C(C)(C)[C@@H]5CC[C@]43C)[C@H]12 | 810 | 1590 |  | Active |  |
| C[C@H]1[C@H](C)CC[C@]2(C(=O)O)CC[C@]3(C)C(=CC[C@@H]4[C@@]5(C)CC[C@H](OC(=O)C(Cl)Cl)C(C)(C)[C@@H]5CC[C@]43C)[C@H]12 | > 10000 | > 20000 |  |  |  |
| C=C(C)[C@@H]1CC[C@]2(C(=O)OCCOCCOCC[P+](c3ccccc3)(c3ccccc3)c3ccccc3)CC[C@]3(C)[C@H](CC[C@@H]4[C@@]5(C)CC[C@H](OC(C)=O)C(C)(C)[C@@H]5CC[C@]43C)[C@@H]12 [listing 2 of 2 here] |  |  |  |  | IC50 [1]: 1280 nM; IC50 (MCF7; mcf7): 1510 nM |
| C[C@H]1[C@H](C)CC[C@]2(C(=O)OCCCC[P+](c3ccccc3)(c3ccccc3)c3ccccc3)CC[C@]3(C)C(=CC[C@@H]4[C@@]5(C)CC[C@H](OC(=O)C(Cl)Cl)C(C)(C)[C@@H]5CC[C@]43C)[C@H]12 | 4400 | 2760 | 1750 | Active |  |
